Data taken from ChEMBL document CHEMBL5352422, “Development of l-Dopa-containing diketopiperazines as blood-brain barrier shuttle” (Eur J Med Chem, 2022).
Converted amounts (≈) assume the structure as drawn. The source made the active and inactive calls. The rule behind the calls is not given here.

Tests used:
[1] = Antioxidant activity against Primary human whole blood cell assessed as H2O2 equivalent of total oxidative stress at 10 nM incubated for 24 hrs (0.6 to 1.9 micromolequiv/L); format: functional
[2] = Antioxidant activity against Primary human whole blood cell assessed as trolox equivalent of total antioxidant capacity at 100 nM incubated for 24 hrs (19.3 to 32.5 mmolequiv/L ); format: functional
[3] = Cytotoxicity against Primary human whole blood cell at 10 to 500 nM incubated for 24 hrs by MTT assay; format: toxicity, cell-based; details: 0.5 µM, dose 10-500 nM
Procedure, shortened: (§1)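 Primary cultures (rat fetal cortical neurons; human whole-blood cultures with phytohemagglutinin) exposed to aqueous compound at 10–500 nM for 24 h at 37 °C. Then incubated with 0.7 mg/mL MTT for 30 min at 37 °C, formazan extracted with isopropanol/formic acid 95:5, read at 560 nm. Control formazan = 100% viability. Mitomycin C 10^-7 M as positive control; n = 4.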

[4] = Induction of DNA damage in rat Cerebral cortex cell assessed as total DNA damage score at 500 nM incubated for 24 hrs by Comet assay (reference value: 36.8 to 89.2); format: functional, Cerebral cortex neuron
[5] = Induction of DNA damage in rat Cerebral cortex cell assessed as total DNA damage score at 100 nM incubated for 24 hrs by Comet assay (reference value: 36.8 to 89.2); format: functional, Cerebral cortex neuron
[6] = Cytotoxicity against rat Cerebral cortex cell at 10 to 500 nM incubated for 24 hrs by LDH assay; format: toxicity, cell-based; details: cerebral cortex neuron, 0.5 µM, dose 10-500 nM
Procedure, shortened: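 Rat fetal cortical neuron or human whole-blood cultures treated 24 h at 37 °C with aqueous compound at 10–500 nM. LDH released into 100 µL of medium measured by kit as the rate of NAD+ reduction (lactate to pyruvate), absorbance increase at 490 nm. Mitomycin C 10^-7 M as positive control; four independent experiments.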

[7] = Genotoxicity in human Lymphocyte assessed as sister chromatid exchange measured per cells at 50 nM incubated for 72 hrs giemsa staining based fluorescence method (reference value: 6.6 to 14.3); format: toxicity, cell-based; details: 0.05 µM
[8] = Apparent permeability of the compound across apical side to basolateral side in human Caco-2 cells measured upto 180 mins by HPLC analysis; format: ADME, cell-based
[9] = Induction of DNA damage in Primary human whole blood cell assessed as total DNA damage score at 10 nM incubated for 24 hrs by Comet assay (reference value: 35.4 to 77.9); format: functional
[10] = Antioxidant activity against rat Cerebral cortex cell assessed as trolox equivalent of total antioxidant capacity at 10 nM incubated for 24 hrs (14.7 to 27.5 mmolequiv/L ); format: functional, Cerebral cortex neuron
[11] = Genotoxicity in human Lymphocyte assessed as micronuclei formation measured per 1000 cells at 10 nM incubated for 72 hrs giemsa staining based analysis (reference value: 4.5 to 17.9); format: toxicity, cell-based; details: 0.01 µM
Procedure, shortened: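 Human whole-blood lymphocyte cultures with phytohemagglutinin, incubated with compound for 72 h at 37 °C. Cytochalasin B added at 44 h. Cells fixed in ice-cold methanol/acetic acid 1:1, cytospun, Giemsa-stained. At least 1000 binucleated lymphocytes per concentration scored for micronuclei by one observer.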

[12] = Effective permeability of compound at 500 uM incubated for 18 hrs by […] method; format: ADME; details: read-out: Peff
Procedure, shortened: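 PAMPA-BBB: donor contained compound at 500 µM final in PBS pH 7.4 with 20% v/v MeOH. Incubated 18 h. Donor and acceptor concentrations measured by HPLC; effective permeability Pe (cm/s) calculated.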

[13] = Stability of the compound in stimulated gastric fluid at 40 mg/ml pepsin by measuring observed rate constant measured upto 60 mins by HPLC analysis; format: ADME; details: simulated gi fluid, 1 h
Procedure, shortened: (§2)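 USP simulated gastric fluid containing pepsin, preheated, in a 37 °C shaking water bath. Samples at 0, 15, 30 and 60 min were deproteinized with ice-cold acetonitrile containing 0.5% formic acid, centrifuged at 4 °C, filtered and analyzed by HPLC. Means of three experiments.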

[14] = Induction of DNA damage in Primary human whole blood cell assessed as 8-OH-dG adducts formation at 100 nM incubated for 24 hrs by […] (reference value: 0.12 to 2.21 pg/ml); format: functional
[15] = Solubility of the compound in water by HPLC-UV analysis; format: physicochemical
[16] = Induction of DNA damage in Primary human whole blood cell assessed as 8-OH-dG adducts formation at 10 nM incubated for 24 hrs by […] (reference value: 0.12 to 2.21 pg/ml); format: functional
[17] = Antioxidant activity against rat Cerebral cortex cell assessed as H2O2 equivalent of total oxidative stress at 50 nM incubated for 24 hrs (0.7 to 2.3 micromolequiv/L); format: functional, Cerebral cortex neuron
[18] = Induction of DNA damage in Primary human whole blood cell assessed as total DNA damage score at 50 nM incubated for 24 hrs by Comet assay (reference value: 35.4 to 77.9); format: functional
[19] = Stability of the compound in stimulated intestinal fluid at 10 mg/ml pancreatin by measuring observed rate constant measured upto 180 mins by HPLC analysis; format: ADME; details: simulated gi fluid, 3 h
Procedure, shortened: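 USP simulated intestinal fluid containing pancreatin, in a 37 °C shaking water bath. Samples at 0, 60, 120 and 180 min were quenched with ice-cold acetonitrile containing 0.5% formic acid, centrifuged at 4 °C for 10 min, filtered and analyzed by HPLC. Means of three experiments ± SD.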

[20] = Antioxidant activity against Primary human whole blood cell assessed as trolox equivalent of total antioxidant capacity at 10 nM incubated for 24 hrs (19.3 to 32.5 mmolequiv/L ); format: functional
[21] = Antioxidant activity against rat Cerebral cortex cell assessed as H2O2 equivalent of total oxidative stress at 10 nM incubated for 24 hrs (0.7 to 2.3 micromolequiv/L); format: functional, Cerebral cortex neuron
[22] = system: PC-12; experiment: Inhibition of MPP+ induced ROS production in rat PC-12 cells at 100 nM preincubated with compound for 24 hrs followed by MPP+ treatment for 24 hrs by DCFH-DA staining based fluorescence method; details: time 48.0 hrs
[23] = Induction of DNA damage in Primary human whole blood cell assessed as total DNA damage score at 500 nM incubated for 24 hrs by Comet assay (reference value: 35.4 to 77.9); format: functional
[24] = Antioxidant activity against Primary human whole blood cell assessed as trolox equivalent of total antioxidant capacity at 50 nM incubated for 24 hrs (19.3 to 32.5 mmolequiv/L ); format: functional
[25] = Stability of the compound in stimulated gastric fluid at 10 mg/ml pepsin by measuring half life measured upto 60 mins by HPLC analysis; format: ADME; details: simulated gastric fluid with pepsin; procedure, shortened: as §2
[26] = Stability in human plasma assessed as half life by HPLC method; format: ADME, cell-free
Procedure, shortened: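 Stock added to 37 °C human plasma diluted with 0.02 M phosphate buffer pH 7.4 to 80% plasma. Aliquots taken over time were quenched with 0.01 M HCl in methanol, centrifuged 5 min at 5000 g, and supernatant analyzed by HPLC-UV. t1/2 and k_obs are means of three experiments ± SD.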

[27] = Cytotoxicity against rat Cerebral cortex cell at 10 to 500 nM incubated for 24 hrs by MTT assay; format: toxicity, cell-based; details: cerebral cortex neuron, 0.5 µM, dose 10-500 nM; procedure, shortened: as §1

## C#CCSC[C@H]1NC(=O)[C@H](Cc2ccc(OC(C)=O)c(OC(C)=O)c2)NC1=O
[1]
  Activity: 0.6 umolequiv/L
[2]
  Activity: 19.5 mmolequiv/L
[3]
  Activity: Non-Toxic
[4]
  Activity: 38.1
[5]
  Activity: 37.8
[6]
  Activity: Non-Toxic
[7]
  Activity: 6.8
[8]
  Papp A→B at 3 h: 17.4 ×10⁻⁶ cm/s
[9]
  Activity: 36
[10]
  Activity: 14.7 mmolequiv/L
[11]
  Activity: 4.6
[12]
  Papp at 18 h, 500 µM: 4.88 ×10⁻⁶ cm/s
[13]
  Kobs: 0.012 h⁻¹
[14]
  Activity: 0.12 pg/mL
[15]
  solubility: 630 µg/mL (≈ 1560 µM)
[16]
  Activity: 0.12 pg/mL
[17]
  Activity: 0.6 umolequiv/L
[18]
  Activity: 35.8
[19]
  Kobs: 0.198 h⁻¹
[20]
  Activity: 19.4 mmolequiv/L
[21]
  Activity: 0.7 umolequiv/L
[22]
  inhibition: Active
[23]
  Activity: 36.3
[24]
  Activity: 19.5 mmolequiv/L
[25]
  half-life: 91 h
[26]
  half-life: 2.09 h
[27]
  Activity: Non-Toxic

## C=CCSC[C@H]1NC(=O)[C@H](Cc2ccc(OC(C)=O)c(OC(C)=O)c2)NC1=O
[1]
  Activity: 0.6 umolequiv/L
[2]
  Activity: 19.7 mmolequiv/L
[3]
  Activity: Non-Toxic
[4]
  Activity: 37.6
[5]
  Activity: 37.1
[6]
  Activity: Non-Toxic
[7]
  Activity: 6.7
[8]
  Papp A→B at 3 h: 7.5 ×10⁻⁶ cm/s
[9]
  Activity: 35
[10]
  Activity: 15.1 mmolequiv/L
[11]
  Activity: 4.7
[12]
  Papp at 18 h, 500 µM: 2.42 ×10⁻⁶ cm/s
[13]
  Kobs: 0.031 h⁻¹
[14]
  Activity: 0.12 pg/mL
[15]
  solubility: 323 µg/mL (≈ 795 µM)
[16]
  Activity: 0.12 pg/mL
[17]
  Activity: 0.7 umolequiv/L
[18]
  Activity: 35.7
[19]
  Kobs: 1.03 h⁻¹
[20]
  Activity: 19.2 mmolequiv/L
[21]
  Activity: 0.7 umolequiv/L
[22]
  inhibition: Active
[23]
  Activity: 36.1
[24]
  Activity: 19.4 mmolequiv/L
[25]
  half-life: 24.2 h
[26]
  half-life: 0.096 h
[27]
  Activity: Non-Toxic
